Source: ChEMBL document CHEMBL2203121, “DNA cleavage induced by antitumor antibiotic leinamycin and its biological consequences” (Bioorg Med Chem, 2012)
In brackets after ≈: the same amount, converted by molar mass. Each block holds one compound with its values, some of them ahead of it. Activity calls are given as the source filed them. No cut-off for these calls is given here.

What was measured:
Nucleic Acid [1] = experiment: Induction of DNA cleavage in 32P-labeled oligomer duplex Sp25 DNA up to 24 hrs by PAGE analysis without hot piperidine treatment; assay type: nucleic-acid assay
Outline: (§1)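 5'-32P-end-labelled, gel-purified Sp25 duplex (100 fmol) was incubated with leinamycin at 37°C in 20 mM Tris-HCl pH 7.6, 20 mM NaCl, 1 mM DTT, with no piperidine step. Unreacted drug was removed on a G-10 column. Fragments were resolved on 16% urea-PAGE and quantified by phosphorimaging.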

[2] = Cytotoxicity against chinese hamster NER-mutant UV135 cells assessed as cell survival by clonogenic survival assay; assay type: functional, cell-based; conditions: Cricetulus griseus
Outline: (§2)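 CHO lines from repair-proficient and repair-mutant backgrounds, grown in RPMI1640 with 10% FCS. Cells plated in triplicate at 400 cells/well and dosed 24 h later with a range of leinamycin concentrations. Colonies grew 14 days and were stained with 1% methylene blue in 50% ethanol. Dye was eluted in isopropanol with 0.4 M HCl and read at 595 nm for relative survival.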

CHO-AA8 [3] = experiment: Cytotoxicity against chinese hamster AA8 cells assessed as cell survival by clonogenic survival assay; assay type: functional, cell-based; conditions: Cricetulus griseus; outline: as §2
[4] = Cytotoxicity against human MiaPaCa cells by MTT assay; assay type: functional, cell-based; conditions: MIA PaCa-2
Outline: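 MiaPaCa cells in RPMI1640 with 10% FCS were exposed to leinamycin. Viability was read by MTT reduction to formazan, with absorbance of solubilised formazan at 595 nm. Survival was determined in triplicate with ±SE.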

Nucleic Acid [5] = experiment: Induction of DNA cleavage in 32P-labeled oligomer duplex Sp25 DNA after 8 hrs by PAGE analysis with hot piperidine treatment; assay type: nucleic-acid assay
Outline: (§3)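 5'-32P-end-labelled, gel-purified Sp25 duplex (100 fmol) was incubated with leinamycin at 37°C in 20 mM Tris-HCl pH 7.6, 20 mM NaCl, 1 mM DTT. Drug was removed on a G-10 column, then DNA was heated 30 min in 1 M piperidine. Products were run on 16% urea-PAGE and quantified by phosphorimaging.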

Nucleic Acid [6] = experiment: Induction of DNA cleavage in 32P-labeled oligomer duplex Sp25 DNA at 2 ug/ml to 100 ug/ml after 24 hrs by PAGE analysis followed by hot piperidine treatment; assay type: nucleic-acid assay; outline: as §3
[7] = Cytotoxicity against human MiaPaCa cells assessed as potentiation of methoxyamine-mediated cytotoxicity by MTT assay; assay type: functional, cell-based; conditions: MIA PaCa-2
Outline: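 MiaPaCa cells in RPMI1640 with 10% FCS were given leinamycin alone or combined with methoxyamine, a BER inhibitor, tested alone up to 25 mM. Survival was measured by MTT, reading solubilised formazan at 595 nm, in triplicate with ±SE.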

[8] = Cytotoxicity against chinese hamster NER-mutant UV5 cells assessed as cell survival by clonogenic survival assay; assay type: functional, cell-based; conditions: Cricetulus griseus; outline: as §2
Nucleic Acid [9] = experiment: Induction of DNA cleavage in 32P-labeled oligomer duplex Sp25 DNA at 2 ug/ml to 100 ug/ml after 24 hrs by PAGE analysis without hot piperidine treatment; assay type: nucleic-acid assay; outline: as §1
Cricetulus griseus = species on record: Cricetulus griseus; experiment: Cytotoxicity against chinese hamster BER-mutant EM9 cells assessed as cell survival by clonogenic survival assay; assay type: functional, cell-based; outline: as §2
[10] = Cytotoxicity against chinese hamster NER-mutant UV41 cells assessed as cell survival by clonogenic survival assay; assay type: functional, cell-based; conditions: Cricetulus griseus; outline: as §2
CHO-AA8 [11] = experiment: Ratio for chinese hamster AA8 cells to chinese hamster BER-mutant EM9 cells; assay type: functional, Cricetulus griseus
Xrs-5 = experiment: Cytotoxicity against chinese hamster kU86-mutant Xrs-5 cells assessed as cell survival by clonogenic survival assay; assay type: functional, cell-based; conditions: Cricetulus griseus; outline: as §2
Nucleic Acid [12] = experiment: Inhibition of bleomycin-induced strand breaks in 32P-labeled 25-bp oligomer duplex Sp25 DNA at 1 mM by PAGE analysis without hot piperidine treatment; assay type: nucleic-acid assay
Outline: (§4)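 5'-32P-end-labeled Sp25 duplex (100 fmol) exposed at 37°C for 24 h to leinamycin, Fe(II)-bleomycin or 1 mM MMS with rising methoxyamine levels in 20 mM Tris–HCl pH 7.6, 20 mM NaCl, 1 mM DTT; unreacted drug removed by Sephadex G-10; no piperidine step; denaturing 16% urea–acrylamide gel, PhosphorImager scan.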

Nucleic Acid [13] = experiment: Inhibition of methylmethanesulfonate-induced strand breaks in 32P-labeled 25-bp oligomer duplex Sp25 DNA at 1 mM after 24 hrs by PAGE analysis followed by hot piperidine treatment; assay type: nucleic-acid assay
Outline: (§5)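 5'-32P-end-labeled duplex Sp25 (100 fmol), gel-purified, incubated at 37°C for 24 h with leinamycin, Fe(II)-bleomycin or 1 mM MMS plus increasing methoxyamine in 20 mM Tris–HCl pH 7.6, 20 mM NaCl, 1 mM DTT; drug removed on Sephadex G-10; then 1 M piperidine, 90°C, 30 min; 16% urea–acrylamide gel, PhosphorImager quantification.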

Nucleic Acid [14] = experiment: Inhibition of Leinamycin-induced strand breaks in 32P-labeled 25-bp oligomer duplex Sp25 DNA after 24 hrs by PAGE analysis without hot piperidine treatment; assay type: nucleic-acid assay; outline: as §4
Nucleic Acid [15] = experiment: Inhibition of bleomycin-induced strand breaks in 32P-labeled 25-bp oligomer duplex Sp25 DNA at 1 mM after 24 hrs by PAGE analysis followed by hot piperidine treatment; assay type: nucleic-acid assay; outline: as §5
Nucleic Acid [16] = experiment: Inhibition of Leinamycin-induced strand breaks in 32P-labeled 25-bp oligomer duplex Sp25 DNA after 24 hrs by PAGE analysis followed by hot piperidine treatment; assay type: nucleic-acid assay; outline: as §5
[17] = Potentiation of leinamycin-induced cytotoxicity in human MiaPaCa cells by MTT assay; assay type: functional
Outline: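 MiaPaCa cells grown in RPMI1640 with 10% FCS, exposed to methoxyamine (up to 25 mM), leinamycin or both; viability by MTT reduction, formazan solubilized and read at 595 nm; triplicate determinations, bars ±SE.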

Nucleic Acid [18] = experiment: Inhibition of Leinamycin-induced strand breaks in 32P-labeled 25-bp oligomer duplex Sp25 DNA at 1mM by PAGE analysis followed by hot piperidine treatment; assay type: nucleic-acid assay; outline: as §5
Nucleic Acid [19] = experiment: Inhibition of leinamycin-induced strand breaks in 32P-labeled 25-bp oligomer duplex Sp25 DNA at 1mM after 24 hrs by PAGE analysis without hot piperidine treatment; assay type: nucleic-acid assay; outline: as §4
Nucleic Acid [20] = experiment: Inhibition of methyl methanesulfonate-induced strand breaks in 32P-labeled 25-bp oligomer duplex Sp25 DNA at 1 mM by PAGE analysis without hot piperidine treatment; assay type: nucleic-acid assay; outline: as §4

Structure (SMILES): C/C1=C\[C@@H](O)C(=O)/C=C/C=C\c2csc(n2)[C@@H](C)NC(=O)C[C@@]2(CC1)[S+]([O-])SC(=O)[C@]2(C)O (some centres not stated) [LEINAMYCIN]
Activity (Nucleic Acid [1]): Active | IC50 [2]: 2 ng/mL (≈ 3.92 nM) | IC50 (CHO-AA8 [3]): 10 ng/mL (≈ 19.6 nM) | IC50 [4]: 40 ng/mL (≈ 78.3 nM) | Activity (Nucleic Acid [5]): Active | Activity (Nucleic Acid [6]): Dose-dependent effect | IC50 [7]: 15 ng/mL | IC50 [8]: 3 ng/mL (≈ 5.87 nM) | Activity (Nucleic Acid [9]): Dose-dependent effect | Activity (Cricetulus griseus): Active | IC50 [10]: 3 ng/mL (≈ 5.87 nM) | Ratio (CHO-AA8 [11]): >3 | Activity (Xrs-5): Active

Activity (Nucleic Acid [12]): inactive | Activity (Nucleic Acid [13]): inactive | Activity (Nucleic Acid [14]): Active | Activity (Nucleic Acid [15]): inactive | Activity (Nucleic Acid [16]): Active | Activity (Nucleic Acid [18]): inactive | Activity (Nucleic Acid [19]): inactive | Activity (Nucleic Acid [20]): inactive
Structure (SMILES): CON [METHOXYAMINE]
fold change (FC) [17]: 2.5
